Calls of active or inactive are those of the source. The rule behind the calls is not given here.
How the values were obtained:
HeLa [1] = experiment: Antiproliferative activity against multidrug resistant human HeLa cells expressing wild type beta3 tubulin after 48 hrs by SRB assay; type: functional, cell-based
Procedure, shortened: (§1)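 SRB assay; IC50 is the mean of three independent experiments, each run in triplicate. Cells were kept at 37 °C under 5% CO2. HeLa and SK-OV-3 lines (parental and MDR1-M6/6) were grown in Basal Medium Eagle with 10% FBS, 1% GlutaMAX and 50 µg/mL gentamycin. HeLa WTβIII was grown in DMEM with 10% FBS.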

Tubulin = Tubulin (Bos taurus, UniProt Q6B856+Q862L2+Q862F3); experiment: Inhibition of tubulin assembly in bovine brain […] assessed as reduction in turbidity increase preincubated for 15 mins followed by GTP addition measured for 20 mins by spectrophotometric analysis
Procedure, shortened: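 Purified bovine brain tubulin, 1.0 mg/mL (10 µM), was preincubated 15 min at 30 °C in 0.8 M monosodium glutamate (pH 6.6) with compound and 4% DMSO. Mixtures were chilled and 0.4 mM GTP added. Turbidity was followed for 20 min at 30 °C. IC50 is the concentration halving the turbidity increase, interpolated between tested concentrations.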

SK-OV-3 [2] = experiment: Cytotoxicity against human SKOV3 cells assessed as growth inhibition after 48 hrs by SRB assay; type: functional, cell-based; details: SK-OV-3, 48 h; procedure, shortened: as §1
HeLa [3] = experiment: Cell cycle arrest in human HeLa cells assessed as accumulation at G2/M phase at 5 times IC50 after 18 hrs by flow cytometry (reference value: 17.11 +/- 1.09%); type: functional
SK-OV-3 [4] = experiment: Antiproliferative activity against multidrug resistant human SKOV3 cells expressing MDR1-M6/6 after 48 hrs by SRB assay; type: functional, cell-based; details: SK-OV-3, 48 h; procedure, shortened: as §1
Tubulin (Bos taurus) [5] = target: T1, Tubulin (Bos taurus) (UniProt Q6B856+Q862L2+Q862F3); experiment: Inhibition of [3H]colchicine binding to tubulin in bovine brain homogenate at 5 uM incubated for 10 mins by DEAE-cellulose filter assay; type: tissue-based
Tubulin (Bos taurus) [6] = target: T1, Tubulin (Bos taurus); experiment: Displacement of [3H]colchicine from tubulin in bovine brain homogenate at 1 uM incubated for 10 mins by DEAE-cellulose filter assay; type: tissue-based
HeLa [7] = experiment: Antiproliferative activity against human HeLa cells after 48 hrs by SRB assay; type: functional, cell-based; procedure, shortened: as §1
SK-OV-3 [8] = experiment: Relative ratio of IC50 for human SKOV3 cells expressing MDR1-M6/6 to IC50 for human SKOV3 cells; type: functional
Procedure, shortened: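 Rr is the IC50 in Pgp-expressing SK-OV-3 MDR1-M6/6 cells divided by the IC50 in parental SK-OV-3 cells. Both IC50s come from the SRB assay, averaging three independent experiments run in triplicate.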

Tubulin (Homo sapiens) = Tubulin (Homo sapiens) (UniProt P68371+Q9H4B7+P0DPH7+P68366+Q13509+Q71U36+P04350+Q3ZCM7+P07437+P68363+Q9BQE3+Q6PEY2+Q13885+Q9BVA1+Q9BUF5); experiment: Induction of microtubule disruption in human HeLa cells assessed as multipolarization of spindle at 5 times IC50 incubated for 18 hrs by indirect immunofluorescence analysis relative to vehicle-treated control; type: cell-based
Procedure, shortened: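 Mitotic spindles and microtubules were imaged by indirect immunofluorescence with a β-tubulin antibody and compared with vehicle-treated cells.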

HeLa [9] = experiment: Relative ratio of IC50 for human HeLa cells expressing wild type beta3 tubulin to IC50 for human HeLa cells; type: functional
[10] = system: Tubulin (Rattus norvegicus); experiment: Induction of microtubule depolymerization in rat A10 cells at 2 times EC50 incubated for 18 hrs by indirect immunofluorescence analysis
MDA-MB-435 = experiment: Antitumor activity against human MDA-MB-435 cells xenografted in nude mouse assessed as tumor growth inhibition at 20 mg/kg, ip dosed on days 0 , 2, 4, 6, 8 and 11 relative to control

Row | Structure (SMILES) | IC50 (HeLa [1]) [nM] | IC50 (Tubulin) [nM] | IC50 (SK-OV-3 [2]) [nM] | Activity (HeLa [3]) [%] | IC50 (SK-OV-3 [4]) [nM] | inhibition (Tubulin (Bos taurus) [5]) [%] | inhibition (Tubulin (Bos taurus) [6]) [%] | IC50 (HeLa [7]) [nM] | Ratio IC50 (SK-OV-3 [8]) | Activity (Tubulin (Homo sapiens)) | Ratio IC50 (HeLa [9]) | Activity [10] | TGI (MDA-MB-435)
1 | CSc1ccc(N(C)c2ncnc3occ(C)c23)cc1 | 14.9 | 1200 | 18.6 | 64.09 | 32.1 | 94 | 79 | 15.7 | 1.7 | Active | 0.9 | Active | –
2 | CCCN(c1ccc(OC)cc1)c1ncnc2occ(C)c12 | 35.3 | 1100 | 40.3 | 89.25 | 71 | 92 | 75 | 33.8 | 1.8 | Active | 1 | Active | –
3 | CCN(c1ccc(OC)cc1)c1ncnc2occ(C)c12 | 14.6 | 970 | 14.5 | 63.76 | 18.3 | 95 | 84 | 15.8 | 1.3 | Active | 0.9 | Active | –
4 | CC(=O)O[C@H]1C(=O)[C@@]2(C)[C@H]([C@H](OC(=O)c3ccccc3)[C@]3(O)C[C@H](OC(=O)[C@H](O)[C@@H](NC(=O)c4ccccc4)c4ccccc4)C(C)=C1C3(C)C)[C@]1(OC(C)=O)CO[C@@H]1C[C@@H]2O | – | – | – | – | – | – | – | – | – | – | – | – | Active
5 | CCc1ccc(N(C)c2ncnc3occ(C)c23)cc1 | 159 | – | 156 | 76.19 | 162 | – | – | 120 | 1 | Active | 1.3 | Active | –
6 | CCCCN(c1ccc(OC)cc1)c1ncnc2occ(C)c12 | 116 | 1300 | 148 | 64.96 | 200 | 87 | 61 | 111 | 1.4 | Active | 1 | Active | –
7 | COc1ccc(N(c2ncnc3occ(C)c23)C(C)C)cc1 | – | 3000 | – | – | – | 47 | – | – | – | – | – | – | –
8 | COc1ccc(/C=C\c2cc(OC)c(OC)c(OC)c2)cc1O [COMBRETASTATIN A4] | – | – | – | 67.58 | – | – | – | – | – | – | – | – | –

Source: ChEMBL document CHEMBL4477200, “Design, Synthesis, and Preclinical Evaluation of 4-Substituted-5-methyl-furo[2,3-d]pyrimidines as Microtubule Targeting Agents That Are Effective against Multidrug Resistant Cancer Cells” (J Med Chem, 2016)
